Laboratory results reported in ChEMBL document CHEMBL1152488, “Synthesis and evaluation of pyrido[1,2-a]pyrimidines as inhibitors of nitric oxide synthases” (Eur J Med Chem, 2009).
Active and inactive are the calls of the source. The rule behind the calls is not given here.

Experiments:
[1] = molecular target: Nitric oxide synthase 1 (Rattus norvegicus) (UniProt P29476); assay: Inhibition of rat recombinant nNOS expressed in Saccharomyces cerevisiae assessed as conversion of [gamma-14C]L-arginine to [14C]L-citrulline at 100 uM by radioactive assay relative to control; set-up: scale not given: the % may be the effect or the level left
Summary of the method: (§1)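 Purified enzymes: rat nNOS from S. cerevisiae, murine iNOS and bovine eNOS from E. coli. Reaction 5 min at 37 °C in 50 mM Hepes pH 7.4 with DTT, 1 mM NADPH, H4B, FAD, FMN, [14C]L-arginine (2.5 µM L-arginine) and 100 µM compound in 1% DMSO. nNOS/eNOS also got 1 mM CaCl2 and CaM, which iNOS lacked. [14C]citrulline isolated on Dowex and counted by scintillation; % of DMSO control, n=3.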

[2] = molecular target: T1, Nitric oxide synthase, inducible (Mus musculus) (UniProt P29477); assay: Inhibition of mouse recombinant iNOS expressed in Escherichia coli assessed as conversion of [gamma-14C]L-arginine to [14C]L-citrulline at 100 uM by radioactive assay relative to control; set-up: scale not given: the % may be the effect or the level left; summary of the method: as §1
T1 sequence (whole entry): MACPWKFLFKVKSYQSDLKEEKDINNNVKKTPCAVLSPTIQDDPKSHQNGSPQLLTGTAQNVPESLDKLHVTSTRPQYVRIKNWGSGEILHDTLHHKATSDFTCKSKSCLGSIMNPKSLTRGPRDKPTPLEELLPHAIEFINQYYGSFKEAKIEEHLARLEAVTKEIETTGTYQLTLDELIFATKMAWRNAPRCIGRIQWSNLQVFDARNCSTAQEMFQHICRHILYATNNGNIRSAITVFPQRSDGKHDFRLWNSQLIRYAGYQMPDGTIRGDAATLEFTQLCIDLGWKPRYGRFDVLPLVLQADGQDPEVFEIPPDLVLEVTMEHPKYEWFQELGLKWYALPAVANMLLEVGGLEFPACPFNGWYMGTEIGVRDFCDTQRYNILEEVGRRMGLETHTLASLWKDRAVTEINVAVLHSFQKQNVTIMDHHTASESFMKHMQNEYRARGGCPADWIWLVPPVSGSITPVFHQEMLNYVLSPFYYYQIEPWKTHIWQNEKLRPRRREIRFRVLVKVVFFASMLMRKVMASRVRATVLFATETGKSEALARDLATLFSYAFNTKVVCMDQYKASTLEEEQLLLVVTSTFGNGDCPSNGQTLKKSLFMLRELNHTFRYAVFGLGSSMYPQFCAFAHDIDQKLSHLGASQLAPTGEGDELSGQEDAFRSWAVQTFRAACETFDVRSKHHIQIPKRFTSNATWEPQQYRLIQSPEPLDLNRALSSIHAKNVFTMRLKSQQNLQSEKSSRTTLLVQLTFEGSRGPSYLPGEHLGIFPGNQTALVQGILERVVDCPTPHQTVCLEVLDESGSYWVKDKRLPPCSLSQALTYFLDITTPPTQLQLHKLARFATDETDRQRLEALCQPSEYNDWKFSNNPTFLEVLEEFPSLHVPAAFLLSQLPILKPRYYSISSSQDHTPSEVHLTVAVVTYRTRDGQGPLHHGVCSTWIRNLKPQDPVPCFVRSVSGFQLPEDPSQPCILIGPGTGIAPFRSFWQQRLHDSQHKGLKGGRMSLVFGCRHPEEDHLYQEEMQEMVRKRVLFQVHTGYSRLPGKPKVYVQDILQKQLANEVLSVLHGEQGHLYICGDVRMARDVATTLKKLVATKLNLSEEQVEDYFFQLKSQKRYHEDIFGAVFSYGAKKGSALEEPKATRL

[3] = molecular target: T1, Nitric oxide synthase, inducible (Mus musculus); assay: Inhibition of mouse recombinant iNOS expressed in Escherichia coli assessed as NADPH consumption at 100 uM after 2 mins by spectrophotometry
Summary of the method: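 Murine iNOS from E. coli (15–50 nM final) in 50 mM Hepes pH 7.4 with 5 mM DTT, 100 µM CaCl2, 200 µM NADPH, 10 µM H4B, 100 µM L-arginine and 100 µM compound. Cofactors and compound preincubated 2 min at 37 °C, enzyme added, and A340 followed for 3 min (ε 6.2 mM-1 cm-1). Given as % of 1% DMSO control NADPH oxidase rate.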

[4] = molecular target: T2, Nitric oxide synthase, inducible (Mus musculus, UniProt P29477); assay: Inhibition of mouse recombinant iNOS expressed in Escherichia coli assessed as conversion of [gamma-14C]L-arginine to [14C]L-citrulline by radioactive assay
T2 sequence (P29477 whole entry): T1 sequence (whole entry)
Summary of the method: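 CaCl2/CaM present for nNOS (S. cerevisiae) and eNOS (E. coli) but omitted for iNOS (E. coli). Citrulline separated by Dowex cation exchange, then scintillation counting.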

[5] = Lipophilicity, log D at pH 7.4 by HPLC method; settings: buffer
[6] = molecular target: T1, Nitric oxide synthase, inducible (Mus musculus); assay: Binding affinity to oxygenase domain of mouse iNOS at 100 uM assessed as formation of enzyme-Fe3-ImH complex by UV-visible spectra analysis

Sequence of Nitric oxide synthase 1 (Rattus norvegicus) (P29476 whole entry): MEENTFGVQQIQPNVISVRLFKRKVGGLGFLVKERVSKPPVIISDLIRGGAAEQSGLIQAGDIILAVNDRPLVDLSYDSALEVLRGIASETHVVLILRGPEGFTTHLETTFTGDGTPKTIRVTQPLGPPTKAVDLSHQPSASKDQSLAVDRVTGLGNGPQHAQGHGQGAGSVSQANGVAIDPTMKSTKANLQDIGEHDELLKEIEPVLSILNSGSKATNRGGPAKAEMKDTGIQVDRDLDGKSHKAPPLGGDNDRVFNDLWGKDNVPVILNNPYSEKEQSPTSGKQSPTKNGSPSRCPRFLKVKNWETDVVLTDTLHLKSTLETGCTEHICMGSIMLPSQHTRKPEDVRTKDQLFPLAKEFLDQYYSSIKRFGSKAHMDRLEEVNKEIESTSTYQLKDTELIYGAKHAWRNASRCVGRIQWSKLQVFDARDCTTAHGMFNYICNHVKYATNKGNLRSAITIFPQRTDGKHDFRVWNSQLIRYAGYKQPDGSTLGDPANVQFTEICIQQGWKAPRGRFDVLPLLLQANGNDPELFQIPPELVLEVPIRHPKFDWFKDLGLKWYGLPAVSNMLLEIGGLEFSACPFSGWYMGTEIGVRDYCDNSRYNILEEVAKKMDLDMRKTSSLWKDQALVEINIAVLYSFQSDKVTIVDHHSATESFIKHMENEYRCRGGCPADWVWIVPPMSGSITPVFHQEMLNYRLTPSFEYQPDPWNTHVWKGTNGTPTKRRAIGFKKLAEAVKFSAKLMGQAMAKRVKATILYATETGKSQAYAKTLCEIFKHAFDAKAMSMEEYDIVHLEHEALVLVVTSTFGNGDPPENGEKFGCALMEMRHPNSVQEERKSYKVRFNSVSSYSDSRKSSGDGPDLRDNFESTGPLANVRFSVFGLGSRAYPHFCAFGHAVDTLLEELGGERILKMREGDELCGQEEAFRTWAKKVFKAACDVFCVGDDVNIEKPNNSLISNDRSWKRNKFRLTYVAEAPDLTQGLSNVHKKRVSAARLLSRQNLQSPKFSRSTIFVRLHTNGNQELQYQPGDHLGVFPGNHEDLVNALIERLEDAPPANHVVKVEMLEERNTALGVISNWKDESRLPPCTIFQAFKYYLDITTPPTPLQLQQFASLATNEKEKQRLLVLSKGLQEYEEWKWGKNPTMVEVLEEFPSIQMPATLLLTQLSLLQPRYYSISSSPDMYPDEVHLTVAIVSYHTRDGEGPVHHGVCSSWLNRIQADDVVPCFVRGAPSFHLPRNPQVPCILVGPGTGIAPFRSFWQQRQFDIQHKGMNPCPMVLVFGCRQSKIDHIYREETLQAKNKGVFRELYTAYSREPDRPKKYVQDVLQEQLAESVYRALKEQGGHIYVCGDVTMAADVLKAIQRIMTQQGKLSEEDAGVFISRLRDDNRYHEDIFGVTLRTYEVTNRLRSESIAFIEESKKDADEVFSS

In the case of `CC1=CC2=NCC(C(=O)c3ccc(OCc4ccc(C#N)cc4)cc3)CN2C=C1.[O-][Cl+3]([O-])([O-])O` (stereo not given), the Activity [1] is reported as 60%, the Activity [2] is reported as 30% and the Remaining NADPH oxidation rate (% of DMSO control) [3] is reported as 77%.
Molecule `CC1=CC2=NCC(C(=O)c3ccc(-c4ccc(Br)cc4)cc3)CN2C(C)=C1` (stereo not given) has an Activity [1] of 58%, an Activity [2] of 35% and an IC50 [4] of 120 µM. It also gave a Remaining NADPH oxidation rate (% of DMSO control) [3] of 72%.
With `CC1=CC2=NCC(C(=O)c3ccc4cc(C)ccc4c3)CN2C(C)=C1.[O-][Cl+3]([O-])([O-])O` (stereo not given) the logD [5] was 2.2, the Activity [1] was 55% and the Activity [2] was 28%. For the same molecule, the IC50 [4] was 35 µM, the Remaining NADPH oxidation rate (% of DMSO control) [3] was 72% and the Activity [6] was “Active”.
With `CC1=CC2=NCC(C(=O)c3ccc(OCc4ccc(Cl)cc4)cc3)CN2C=C1.[O-][Cl+3]([O-])([O-])O` (stereo not given) the Activity [1] was 49%, the Activity [2] was 25% and the Remaining NADPH oxidation rate (% of DMSO control) [3] was 64%.
For `CC1=CC2=NCC(C(=O)c3ccc(OCc4ccc(Br)cc4)cc3)CN2C=C1.Cl` (stereo not given), the Activity [1] was 62%, the Activity [2] was 62% and the Remaining NADPH oxidation rate (% of DMSO control) [3] was 100%.
In the case of `CC1=CC=CC2=NCC(C(=O)c3ccc(C)cc3)CN12.[O-][Cl+3]([O-])([O-])O` (stereo not given), the logD [5] is reported as 1.6, the Activity [1] is reported as 76% and the Activity [2] is reported as 66%. It also gave a Remaining NADPH oxidation rate (% of DMSO control) [3] of 94%.
For `N=C(NCCC[C@H](N)C(=O)O)N[N+](=O)[O-]`, the Activity [1] was 2%, the Activity [2] was 15% and the Activity [6] was “Active”.
`CC1=CC2=NCC(C(=O)c3ccc(-c4ccc(C#N)cc4)cc3)CN2C=C1.Cl` (stereo not given) showed an Activity [1] of 43%, an Activity [2] of 18% and an IC50 [4] of 50 µM. The Remaining NADPH oxidation rate (% of DMSO control) [3] was 40% and the Activity [6] was “Active”.
`COc1ccc(-c2ccc(C(=O)C3CN=C4C=C(C)C=CN4C3)cc2)cc1.Cl` (stereo not given) gave an Activity [1] of 29%, an Activity [2] of 13% and an IC50 [4] of 18 µM. The Remaining NADPH oxidation rate (% of DMSO control) [3] was 40% and the Activity [6] was “Active”.
`CC1=CC2=NCC(C(=O)c3ccc(-c4ccc(Br)cc4)cc3)CN2C=C1.[O-][Cl+3]([O-])([O-])O` (stereo not given) gave a logD [5] of 2.7, an Activity [1] of 10% and an Activity [2] of 19%. For the same molecule, the IC50 [4] was 28 µM, the Remaining NADPH oxidation rate (% of DMSO control) [3] was 64% and the Activity [6] was “Active”.
Molecule `CC1=CC2=NCC(C(=O)c3ccc4cc(C)ccc4c3)CN2C=C1.[O-][Cl+3]([O-])([O-])O` (stereo not given) has an Activity [1] of 69%, an Activity [2] of 13% and an IC50 [4] of 29 µM. The Remaining NADPH oxidation rate (% of DMSO control) [3] was 70% and the Activity [6] was “Active”.
`CC1=CC=CC2=NCC(C(=O)c3ccc(F)cc3)CN12.[O-][Cl+3]([O-])([O-])O` (stereo not given) showed an Activity [1] of 83%, an Activity [2] of 66% and a Remaining NADPH oxidation rate (% of DMSO control) [3] of 87%. For the same molecule, the Activity [6] was “Active”.
For `CC1=CC2=NCC(C(=O)c3ccc4ccccc4c3)CN2C=C1` (stereo not given), the logD [5] was 1.7.
Work on `O=C(c1ccc(Cl)c(Cl)c1)C1CN=C2C=CC=CN2C1.[O-][Cl+3]([O-])([O-])O` (stereo not given) yielded a logD [5] of 1.8, an Activity [1] of 87% and an Activity [2] of 85%. For the same molecule, the Remaining NADPH oxidation rate (% of DMSO control) [3] was 100% and the Activity [6] was “Active”.
`COc1ccc(C(=O)C2CN=C3C=C(C)C=CN3C2)cc1F.[O-][Cl+3]([O-])([O-])O` (stereo not given) gave an Activity [1] of 69%, an Activity [2] of 45% and a Remaining NADPH oxidation rate (% of DMSO control) [3] of 73%. The Activity [6] was “Active”.
Molecule `COc1ccc(C(=O)C2CN=C3C=CC=C(C)N3C2)cc1OC.[O-][Cl+3]([O-])([O-])O` (stereo not given) has a logD [5] of 1.5, an Activity [1] of 100% and an Activity [2] of 91%. The Remaining NADPH oxidation rate (% of DMSO control) [3] was 92%.
